The text below walks through data of ChEMBL document CHEMBL4359896, “Chromenone derivatives as a versatile scaffold with dual mode of inhibition of HIV-1 reverse transcriptase-associated Ribonuclease H function and integrase activity” (Eur J Med Chem, 2019).

For assay [1], the system named is Human immunodeficiency virus 1. The assay can be described thus: Inhibition of His-tagged HIV-1 integrase interaction with HIV-1 FLAG-tagged LEDGF/p75 expressed in Escherichia coli BL21(DE3) cells at 100 uM incubated for 30 mins followed by LEDGF addition measured after 4 hrs by HTRF assay relative to control.
Assay [2] is described as follows: Inhibition of His-tagged HIV-1 integrase interaction with HIV-1 FLAG-tagged LEDGF/p75 expressed in Escherichia coli BL21(DE3) cells incubated for 30 mins followed by LEDGF addition measured after 4 hrs by HTRF assay. The arrangement: species or system Human immunodeficiency virus 1. A general note: In TR-FRET formats the signal depends on donor and acceptor labels being close together.

In assay [3] the target is Human immunodeficiency virus type 1 reverse transcriptase (Human immunodeficiency virus 1, UniProt Q72547). The assay can be described thus: Inhibition of His6-tagged HIV-1 reverse transcriptase RNase H using 5'-GTTTTCTTTTCCCCCCTGAC-3'-Fluorescein-labeled RNA/5'-CAAAAGAAAAGGGGGGACUG-3'-Dabcyl-labeled DNA as susbtrate incubated for 1 hr by fluorescence based assay.
Assay [4] has as its target T1, Human immunodeficiency virus type 1 integrase (Human immunodeficiency virus 1, UniProt Q7ZJM1). The assay can be described thus: Inhibition of LEDGF/p75-dependent full length HIV-1 integrase expressed in Escherichia coli BL21(DE3) cells preincubated for 1 hr further incubated for 90 mins with biotin-labeled donor DNA and target DNA by HTRF assay.
In assay [5] the target is Human immunodeficiency virus type 1 integrase (Human immunodeficiency virus 1) (UniProt Q7ZJM1). Nature of the assay: Inhibition of LEDGF/p75-dependent full length HIV-1 integrase expressed in Escherichia coli BL21(DE3) cells at 100 uM preincubated for 1 hr further incubated for 90 mins with biotin-labeled donor DNA and target DNA by HTRF assay relative to control. In short, it runs like this: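 Added 9 nM biotinylated donor DNA, 50 nM Cy5 acceptor DNA and 50 nM LEDGF/p75. Incubation 90 min at 37 °C, then 4 nM europium-streptavidin added. HTRF read (excitation 314 nm, emission 668/620 nm).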

In assay [6] the target is Human immunodeficiency virus type 1 reverse transcriptase (Human immunodeficiency virus 1) (UniProt Q72547). The assay can be described thus: Residual activity of His-tagged HIV-1 reverse transcriptase RNase H at 100 uM using 5'-GTTTTCTTTTCCCCCCTGAC-3'-Fluorescein-labeled RNA/5'-CAAAAGAAAAGGGGGGACUG-3'-Dabcyl-labeled DNA as susbtrate incubated for 1 hr by fluorescence based assay relative to control.

Assay [7] has as its target Human immunodeficiency virus type 1 integrase (Human immunodeficiency virus 1) (UniProt Q7ZJM1).
In assay [8] the target is T1, Human immunodeficiency virus type 1 integrase. The assay can be described thus: Inhibition of subunit exchanging activity of His and Flag-tagged HIV-1 integrase expressed in Escherichia coli BL21(DE3) cells after 2.5 hrs by HTRF assay.

T1 sequence (Q7ZJM1 whole entry): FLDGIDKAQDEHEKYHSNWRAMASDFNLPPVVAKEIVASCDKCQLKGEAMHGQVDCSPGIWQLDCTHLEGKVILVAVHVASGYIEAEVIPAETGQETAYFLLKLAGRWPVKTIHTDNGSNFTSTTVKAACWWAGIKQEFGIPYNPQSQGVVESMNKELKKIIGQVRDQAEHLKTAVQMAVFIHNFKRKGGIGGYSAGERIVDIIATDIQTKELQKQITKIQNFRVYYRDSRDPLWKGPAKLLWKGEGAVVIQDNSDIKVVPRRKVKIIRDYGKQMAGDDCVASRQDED
Chain of Human immunodeficiency virus type 1 integrase (Human immunodeficiency virus 1) (Q7ZJM1 as listed by the source): as the sequence (Q7ZJM1 whole entry) above

The inhibition is the drop in the measured response relative to a control, in per cent. In general, IC50 refers to the concentration needed to halve the response being measured. A low value points to higher potency. The molecule `Cc1nnc(C(=O)NC(C)(C)c2nc(C(=O)NCc3ccc(F)cc3)c(O)c(=O)n2C)o1` registered an inhibition in assay [1] of 100%. In assay [2], this molecule showed an IC50 of more than 100 µM.

As for `CC(=O)c1c(O)c2c(=O)oc3c(C)cccc3c2oc1=O`, the values for the IC50 in assay [3] and in assay [4] were 25.5 µM and 18.5 µM, respectively.

With `Cc1cc(-c2c(O)c3c(=O)oc4ccccc4c3oc2=O)nn1-c1ccccc1`, the IC50 was 51.8 µM in assay [3] and more than 100 µM in assay [4]. In assay [5], this molecule came in with an inhibition of 61%.

As a reminder, the residual activity is the share of the control activity or signal that is left under treatment. Read a low residual activity as a large loss of activity. On to `CC(=O)c1c(O)c2c(=O)oc3cc(C)ccc3c2oc1=O`, for which the IC50 in assay [3] was more than 100 µM; in assay [4], 22.4 µM. In assay [6], this molecule yielded a residual activity of 63%.

Consider `Cc1ccc2oc(=O)c3c(O)cc(=O)oc3c2c1`, for which the IC50 in assay [3] is 16.5 µM; in assay [4], 9.5 µM; in assay [8] it was 69 µM; in assay [2], more than 100 µM. Also, in assay [1], the inhibition was 55%. The molecule further displayed an MI50 in assay [7] of more than 100 µM.

With `CC(=O)CC(=O)c1c(O)c2c(=O)oc3ccccc3c2oc1=O`, the IC50 is 85.8 µM in assay [3] and 42 µM in assay [4].

Take `Cc1cccc2c1oc(=O)c1c(O)cc(=O)oc12`: the IC50 in assay [3] turned out to be 29.8 µM; in assay [4], 24 µM.

Take `O=C(c1ccccc1)c1ccc2c(c1)N=CCC(c1c(O)c3c(=O)oc4ccccc4c3oc1=O)=N2`: the IC50 in assay [3] was 38.4 µM; in assay [4], 20 µM; in assay [8] it was more than 100 µM; in assay [2], more than 100 µM. Further, the inhibition in assay [1] turned out to be 81%. Also, in assay [7], the MI50 was more than 100 µM.

Regarding `O=c1cc(O)c2c(=O)oc3ccc4ccccc4c3c2o1`, the IC50 in assay [3] was 61.3 µM; in assay [4], 21.5 µM.

On to `Cc1ccc2oc(=O)c3cc(C4=Nc5ccc(C(=O)c6ccccc6)cc5N=CC4)c(=O)oc3c2c1`, for which the IC50 was 42.9 µM in assay [3] and more than 100 µM in assay [4]. In assay [5], the inhibition is 78%.

With `Cc1cc(=O)c2c(=O)oc3c4ccccc4oc(=O)c3c2o1`, the IC50 in assay [3] is 16.8 µM; in assay [4], 14 µM; in assay [8] it was more than 100 µM; in assay [2], more than 100 µM. Besides, the inhibition in assay [1] turned out to be 56%. In assay [7], this molecule displayed an MI50 of more than 100 µM.

Regarding `CC(=O)c1c(O)c2c(=O)oc3ccccc3c2oc1=O`, the IC50 in assay [3] was determined as 26.3 µM; in assay [4], 8.5 µM.

In the case of `CC(=O)CC(=O)c1c(O)c2c(=O)oc3c4ccccc4ccc3c2oc1=O`, the IC50 in assay [3] was 51.2 µM; in assay [4], 11 µM; in assay [8], 85 µM; in assay [2], more than 100 µM. The inhibition in assay [1] was found to be 73%. For the same molecule, the MI50 in assay [7] is more than 100 µM.

For the molecule `CC(=O)c1c(O)c2c(=O)oc3ccc(C)cc3c2oc1=O`, the IC50 in assay [3] is 6.75 µM; in assay [4] it was 6.45 µM; in assay [8] it was 56.5 µM; in assay [2], more than 100 µM. Also, the inhibition in assay [1] was determined as 52%. In assay [7], this molecule returned an MI50 of more than 100 µM.

`O=c1cc(O)c2c(=O)oc3c4ccccc4ccc3c2o1`: the IC50 in assay [3] was 24.7 µM; in assay [4], 7.5 µM; in assay [8], 57 µM; in assay [2] it was more than 100 µM. In assay [1], this molecule had an inhibition of 53%. In addition, in assay [7], the MI50 is more than 100 µM.

`CCCC(C(=O)O)c1c(C)nc2ccc(Cl)cc2c1-c1ccccc1` (centres undefined) had an MI50 in assay [7] of 10 µM. In assay [2], the IC50 amounted to 13 µM.

On to `Cc1ccc2c(c1)oc(=O)c1c(O)cc(=O)oc12`, for which the IC50 was more than 100 µM in assay [3] and 41.5 µM in assay [4]. The molecule further displayed a residual activity in assay [6] of 89%.

With `CC(=O)CC(=O)c1c(O)c2c(=O)oc3ccc4ccccc4c3c2oc1=O`, the IC50 is 13.8 µM in assay [3] and 47.5 µM in assay [4].
